From ChEMBL document CHEMBL3860043, “Non-Acidic Free Fatty Acid Receptor 4 Agonists with Antidiabetic Activity” (J Med Chem, 2016)
≈ marks a conversion by molar mass, not a printed value. Calls of active or inactive are those of the source. The calls are words filed in the database; no cut-off is given here.

Legend:
[1] = molecular target: T1, Free fatty acid receptor 4 (Homo sapiens, UniProt Q5NUL3); experiment: Agonist activity at C-terminal YFP-tagged human FFA4 expressed in HEK293 cells in presence of coelentrazine h by BRET based beta-arrestin-2 interaction assay; assay type: cell-based
T1 sequence (Q5NUL3 whole entry): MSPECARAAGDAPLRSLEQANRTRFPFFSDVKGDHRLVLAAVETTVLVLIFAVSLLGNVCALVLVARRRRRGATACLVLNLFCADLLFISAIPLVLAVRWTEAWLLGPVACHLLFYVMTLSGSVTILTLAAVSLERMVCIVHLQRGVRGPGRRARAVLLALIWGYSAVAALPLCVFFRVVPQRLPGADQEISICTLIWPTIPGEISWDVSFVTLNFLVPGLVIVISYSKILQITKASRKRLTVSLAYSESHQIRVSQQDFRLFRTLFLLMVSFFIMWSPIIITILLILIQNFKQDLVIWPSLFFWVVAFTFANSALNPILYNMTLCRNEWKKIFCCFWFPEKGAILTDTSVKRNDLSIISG
In short: (§1)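 HEK293 cells co-transfected with C-terminal eYFP-fused human FFA4 and β-arrestin-2–Renilla luciferase; plated 24 h post-transfection, used 24 h later. After an HBSS wash, coelenterazine h (2.5 µM) for 15 min, with ligands present for the final 5 min, 37 °C. BRET taken as the 535/475 nm emission ratio. Efficacy relative to 100 µM reference agonist. Three-parameter sigmoidal fits; mean ± S.E. of 2-4 independent experiments.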

[2] = molecular target: T2, Free fatty acid receptor 4 (Homo sapiens) (UniProt Q5NUL3); experiment: Agonist activity at C-terminal YFP-tagged human FFA4 expressed in HEK293 cells in presence of coelentrazine h by BRET based beta-arrestin-2 interaction assay relative to 100 uM […]; assay type: cell-based; in short: as §1
T2 sequence (whole entry): T1 sequence (Q5NUL3 whole entry)

[3] = molecular target: T3, Free fatty acid receptor 1 (Homo sapiens, UniProt O14842); experiment: Antagonist activity against human FFA1 expressed in human Flp-In T-REx293 cells assessed as as reduction in TUG770-induced response by Fura2-AM dye based calcium mobilization assay; assay type: functional, cell-based
In short: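 Antagonism measured in FFA1 Ca2+ mobilization with 20 nM TUG-770 as the stimulating agonist. Test ligand preincubated 15 min in HBSS before agonist addition. Read-out is the change in Fura2 340:380 ratio at 510 nm emission.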

[4] = Solubility in FaSSIF solution; assay type: physicochemical
[5] = molecular target: T1, Free fatty acid receptor 4; experiment: Agonist activity at human FFA4 expressed in human Flp-In T-REx293 cells by Fura2-AM dye based calcium mobilization assay; assay type: functional, cell-based
In short: (§2)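 Flp-In T-REx 293 cells with doxycycline-inducible human FFA4 seeded at 50000 cells/well and induced overnight with 100 ng/ml doxycycline. Loaded with Fura2-AM for 45 min, washed three times in HBSS, equilibrated 15 min, then ligand added. Emission at 510 nm with 340/380 nm excitation; response is the change in 340:380 ratio. Efficacy relative to 100 µM reference agonist; 2-4 independent experiments, sigmoidal fits.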

[6] = molecular target: T4, Free fatty acid receptor 4 (Mus musculus, UniProt Q7TMA4); experiment: Agonist activity mouse FFA4 by Gq-dependent calcium mobilization assay; assay type: functional
T4 sequence (Q7TMA4 whole entry): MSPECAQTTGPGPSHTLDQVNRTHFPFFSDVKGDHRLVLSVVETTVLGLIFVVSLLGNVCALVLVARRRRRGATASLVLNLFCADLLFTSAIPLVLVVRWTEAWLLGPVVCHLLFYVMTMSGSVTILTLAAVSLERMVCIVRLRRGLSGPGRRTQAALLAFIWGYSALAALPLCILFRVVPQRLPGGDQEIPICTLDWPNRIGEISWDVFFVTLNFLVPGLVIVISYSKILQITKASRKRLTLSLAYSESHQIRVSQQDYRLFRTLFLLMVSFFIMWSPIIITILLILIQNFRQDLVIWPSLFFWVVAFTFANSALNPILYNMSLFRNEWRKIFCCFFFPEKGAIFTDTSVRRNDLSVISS

[7] = molecular target: T2, Free fatty acid receptor 4 (Homo sapiens); experiment: Agonist activity at human FFA4 expressed in human Flp-In T-REx293 cells by Fura2-AM dye based calcium mobilization assay relative to 100 uM […]; assay type: functional, cell-based; in short: as §2
[8] = Solubility in PBS buffer; assay type: physicochemical
[9] = molecular target: T3, Free fatty acid receptor 1; experiment: Antagonist activity against human FFA1 expressed in human Flp-In T-REx293 cells assessed as as reduction in TUG424-induced response by Fura2-AM dye based calcium mobilization assay; assay type: functional, cell-based
In short: (§3)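 Flp-In T-REx 293 cells with inducible human FFA1, seeded at 50000 cells/well and induced with 100 ng/ml doxycycline after 3-4 h adherence. Next day loaded with Fura2-AM for 45 min, washed, then preincubated 15 min in HBSS with test ligand before 300 nM agonist challenge. Fura2 340:380 ratio change read at 510 nm emission. Inhibition expressed as % reduction of the agonist response.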

[10] = molecular target: T3, Free fatty acid receptor 1; experiment: Antagonist activity against human FFA1 expressed in human Flp-In T-REx293 cells assessed as as reduction in 300 nM TUG424-induced response by Fura2-AM dye based calcium mobilization assay relative to untreated control; assay type: functional, cell-based; in short: as §3
Mus musculus [11] = experiment: Toxicity in wild type DIO mouse assessed as reduction in body weight at 10 mg/kg, po dosed daily over 3 week period administered 15 mins before oral glucose challenge on first day measured after 21 days; assay type: organism-based; parameters: scale not given: the % may be the effect or the level left; conditions: in vivo, 504 h
Mus musculus [12] = experiment: Increase in plasma insulin level in wild type DIO mouse at 10 mg/kg, po dosed daily over 3 week period administered 15 mins before oral glucose challenge on first day measured 30 mins after glucose challenge by ELISA; assay type: functional, organism-based
Mus musculus [13] = experiment: Reduction in fasting plasma insulin level in wild type DIO mouse at 10 mg/kg, po dosed daily over 3 week period administered 15 mins before oral glucose challenge on first day measured after 21 days by ELISA; assay type: functional, organism-based
In short: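 DIO wild-type and FFA4(-/-) littermates (63% fat diet for 5 months) dosed 10 mg/kg po once daily for 21 days. Fasting blood collected into EDTA and spun at 3,000 g for 5 min at 4 °C; plasma stored at -80 °C. Insulin measured in duplicate by murine insulin ELISA, absorbance at 450 nm.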

Homo sapiens [14] = species: Homo sapiens; experiment: Selectivity for human FFA4 over FFA3 (unknown origin)
[15] = Effect on water intake level in FFA4 (-/-) DIO mouse at 10 mg/kg, po dosed daily over 3 week period administered 15 mins before oral glucose challenge on first day measured after 21 days; assay type: ADME, organism-based; conditions: in vivo, 504 h
Mus musculus [16] = experiment: Reduction in glucose level in wild type DIO mouse at 10 mg/kg, po dosed daily over 3 week period administered 15 mins before oral glucose challenge on first day measured after 21 days by OGTT method; assay type: functional, organism-based
Mus musculus [17] = experiment: Toxicity in FFA4 (-/-) DIO mouse assessed as weight gain in at 10 mg/kg, po dosed daily over 3 week period administered 15 mins before oral glucose challenge on first day measured after 21 days; assay type: organism-based; conditions: in vivo, 504 h
[18] = Lipophilicity, log D of the compound at pH 7.4; assay type: physicochemical; conditions: buffer
[19] = Effect on water intake level in wild type DIO mouse at 10 mg/kg, po dosed daily over 3 week period administered 15 mins before oral glucose challenge on first day measured after 21 days; assay type: ADME, organism-based; conditions: in vivo, 504 h
[20] = Effect on food intake level in FFA4 (-/-) DIO mouse at 10 mg/kg, po dosed daily over 3 week period administered 15 mins before oral glucose challenge on first day measured after 21 days; assay type: ADME, organism-based; conditions: in vivo, 504 h
[21] = Effect on food intake level in wild type DIO mouse at 10 mg/kg, po dosed daily over 3 week period administered 15 mins before oral glucose challenge on first day measured after 21 days; assay type: ADME, organism-based; conditions: in vivo, 504 h
Homo sapiens [22] = species: Homo sapiens; experiment: Selectivity for human FFA4 over human FFA1
Mus musculus [23] = experiment: Reduction in plasma glucose level in mouse at 10 mg/kg, po dosed 15 mins before oral glucose challenge by OGTT method; assay type: functional, organism-based
In short: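 Mice fasted 5 h and given compound orally at 10 mg/kg, 15 min before an oral glucose load of 3 g/kg. Tail-tip blood sampled under local anesthetic 30 min before and immediately before the load, and at 30, 60, 90, 120 and 180 min after it. Glucose measured in duplicate by glucose oxidase colorimetric assay; n=6 mice per group.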

Homo sapiens [24] = species: Homo sapiens; experiment: Selectivity for human FFA4 over FFA2 (unknown origin)
Mus musculus [25] = experiment: Toxicity in FFA4 (-/-) DIO mouse assessed as reduction in body weight at 10 mg/kg, po dosed daily over 3 week period administered 15 mins before oral glucose challenge on first day measured after 21 days; assay type: organism-based; conditions: in vivo, 504 h
[26] = molecular target: T4, Free fatty acid receptor 4; experiment: Agonist activity mouse FFA4 by BRET based beta-arrestin-2 interaction assay
In short: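 Mouse FFA4 fused C-terminally to eYFP, co-transfected into HEK293 cells with β-arrestin-2–Renilla luciferase. After an HBSS wash, coelenterazine h (2.5 µM) for 15 min, with ligand added for the last 5 min, 37 °C. BRET read as the 535/475 nm luminescence ratio. Three-parameter sigmoidal curve fitting; 2-4 independent experiments.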

Mus musculus [27] = experiment: Reduction in plasma glucose level in wild type DIO mouse at 10 mg/kg, po dosed daily over 3 week period administered 15 mins before oral glucose challenge on first day by OGTT method; assay type: functional, organism-based
In short: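 Male wild-type and FFA4(-/-) littermates (C57Bl6 background) fed 63% high-fat diet from 6 weeks of age for 5 months. On day 0, fasted 5 h, dosed 10 mg/kg po, then given glucose 3 g/kg po 15 min later. Tail blood sampled from -30 to 180 min; glucose measured in duplicate by colorimetric glucose oxidase assay. n=9 per group; two-way ANOVA with Bonferroni post hoc test.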

T3 sequence (O14842 whole entry): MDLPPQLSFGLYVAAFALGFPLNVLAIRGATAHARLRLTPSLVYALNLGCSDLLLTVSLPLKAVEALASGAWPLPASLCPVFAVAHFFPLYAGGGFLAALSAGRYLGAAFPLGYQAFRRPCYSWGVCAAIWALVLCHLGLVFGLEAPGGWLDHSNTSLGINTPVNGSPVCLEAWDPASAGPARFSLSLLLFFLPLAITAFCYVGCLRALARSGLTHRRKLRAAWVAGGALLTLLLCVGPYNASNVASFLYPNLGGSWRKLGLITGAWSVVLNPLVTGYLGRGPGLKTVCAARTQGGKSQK

COc1ccc(S(=O)(=O)Nc2c(C)cc(C)cc2C)cc1
EC50 ([1]; read-out: pEC50 (converted)): 0.49 µM | Emax [2]: 82%

O=S1(=O)c2ccccc2CN1c1cc(Cl)cc(Oc2ccccn2)c1
IC50 [3]: > 100 µM | solubility [4]: 0.9 µM (≈ 0.336 µg/mL) | EC50 [5]: 0.0389 µM | EC50 [6]: 0.0724 µM | Emax [7]: 78% | solubility [8]: 0.1 µM (≈ 0.0373 µg/mL) | EC50 ([1]; read-out: EC50): 0.04 µM | EC50 ([1]; read-out: pEC50 (converted)): 0.138 µM | Emax [2]: 113%

N#Cc1cccc(Oc2cc(F)cc(N3Cc4ccccc4S3(=O)=O)c2)c1
IC50 [9]: 3.39 µM | Imax [10]: 52% | EC50 ([1]; read-out: pEC50 (converted)): 5.75 µM | Emax [2]: 83%

O=S1(=O)c2ccccc2CN1c1cc(F)cc(Oc2ccccn2)c1
Activity (Mus musculus [11]): 7 to 9% | Activity (Mus musculus [12]): Active | IC50 [9]: > 100 µM | Activity (Mus musculus [13]): Active | Selectivity ratio (Homo sapiens [14]): > 300 | Activity [15]: Non-Toxic | Activity (Mus musculus [16]): Active | Activity (Mus musculus [17]): Non-Toxic | logD [18]: 3.17 | Activity [19]: Non-Toxic | Activity [20]: Non-Toxic | solubility [4]: 14 µM (≈ 4.99 µg/mL) | Activity [21]: Non-Toxic | EC50 [5]: 0.234 µM | Selectivity ratio (Homo sapiens [22]): > 300 | Activity (Mus musculus [23]): Active | Selectivity ratio (Homo sapiens [24]): > 300 | EC50 [6]: 0.148 µM | Activity (Mus musculus [25]): Non-Toxic | Emax [7]: 130% | EC50 [26]: 0.479 µM | solubility [8]: 1.3 µM (≈ 0.463 µg/mL) | EC50 ([1]; read-out: EC50): 0.128 µM | EC50 ([1]; read-out: pEC50 (converted)): 0.123 µM | Activity (Mus musculus [27]): Active | Emax [2]: 98%

CN(c1ccc(Oc2ccccc2)cc1)S(=O)(=O)c1ccc(F)cc1
IC50 [9]: 10.7 µM | Imax [10]: 57%

Cc1cccc(Oc2cc(F)cc(N3Cc4ccccc4S3(=O)=O)c2)c1
IC50 [9]: 25.1 µM | Imax [10]: 51% | EC50 [5]: 4.47 µM | Emax [7]: 14% | EC50 ([1]; read-out: pEC50 (converted)): 2.63 µM | Emax [2]: 87%

O=S(=O)(Nc1cc(F)cc(Oc2cccnc2)c1)c1ccc(F)cc1
EC50 ([1]; read-out: pEC50 (converted)): 16.6 µM | Emax [2]: 39%

O=C1c2ccccc2C(=O)N1c1cc(F)cc(Oc2cccnc2)c1
EC50 ([1]; read-out: pEC50 (converted)): 5.01 µM | Emax [2]: 45%

Cc1ccc(S(=O)(=O)Nc2ccc(Oc3ccccc3)cc2)cc1
IC50 [9]: 10 µM | Imax [10]: 100%

Cc1ccccc1Oc1cc(F)cc(N2Cc3ccccc3S2(=O)=O)c1
IC50 [9]: 44.7 µM | Imax [10]: 71% | EC50 ([1]; read-out: pEC50 (converted)): 2.69 µM | Emax [2]: 42%

Cc1ccc(Oc2cc(F)cc(N3Cc4ccccc4S3(=O)=O)c2)cc1
IC50 [9]: 2.88 µM | Imax [10]: 52% | EC50 [5]: 1.1 µM | Emax [7]: 38% | EC50 ([1]; read-out: pEC50 (converted)): 0.437 µM | Emax [2]: 91%
